ChEMBL document CHEMBL5376013, “Design, synthesis and biological evaluation of novel morpholinopyrimidine-5-carbonitrile derivatives as dual PI3K/mTOR inhibitors” (RSC Med Chem, 2024)

Columns and labels:
Format in all cases: functional
Settings in all cases: read-out: GI
CCRF-CEM = assay: Antitumor activity against human CCRF-CEM cells assessed as growth inhibition at 10 uM relative to control
Outline: (§1)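 After drug addition, plates were incubated 48 h at 37 °C under 5% CO2. Adherent cells were fixed with cold TCA (10% final, 60 min, 4 °C) and suspension cells with 16% final TCA. Staining used 0.4% SRB in 1% acetic acid, solubilized in 10 mM trizma, read at A515. Percent growth was calculated from time-zero, control and treated absorbances.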

K562 = assay: Antitumor activity against human K562 cells assessed as growth inhibition at 10 uM relative to control; outline: as §1
MOLT-4 = assay: Antitumor activity against human MOLT-4 cells assessed as growth inhibition at 10 uM relative to control; outline: as §1
RPMI-8226 = assay: Antitumor activity against human RPMI-8226 cells assessed as growth inhibition at 10 uM relative to control; outline: as §1
EKVX = assay: Antitumor activity against human EKVX cells assessed as growth inhibition at 10 uM relative to control; outline: as §1
NCI-H226 = assay: Antitumor activity against human NCI-H226 cells assessed as growth inhibition at 10 uM relative to control; outline: as §1
NCI-H23 = assay: Antitumor activity against human NCI-H23 cells assessed as growth inhibition at 10 uM relative to control; outline: as §1
NCI-H322M = assay: Antitumor activity against human NCI-H322M cells assessed as growth inhibition at 10 uM relative to control; outline: as §1
NCI-H522 = assay: Antitumor activity against human NCI-H522 cells assessed as growth inhibition at 10 uM relative to control; outline: as §1
COLO 205 = assay: Antitumor activity against human COLO 205 cells assessed as growth inhibition at 10 uM relative to control; outline: as §1
HCT-116 = assay: Antitumor activity against human HCT-116 cells assessed as growth inhibition at 10 uM relative to control; outline: as §1
HCT-15 = assay: Antitumor activity against human HCT-15 cells assessed as growth inhibition at 10 uM relative to control; outline: as §1
HT-29 = assay: Antitumor activity against human HT-29 cells assessed as growth inhibition at 10 uM relative to control; outline: as §1
KM12 = assay: Antitumor activity against human KM12 cells assessed as growth inhibition at 10 uM relative to control; outline: as §1
SW-620 = assay: Antitumor activity against human SW-620 cells assessed as growth inhibition at 10 uM relative to control
Outline: (§2)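 Drug exposure 48 h at 37 °C, 5% CO2. Adherent cells fixed with cold TCA (10% final), suspension cells with TCA (16% final). Stained with 0.4% SRB in 1% acetic acid, dissolved in 10 mM Tris, A515. Growth relative to time-zero and untreated control.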

SF-268 = assay: Antitumor activity against human SF-268 cells assessed as growth inhibition at 10 uM relative to control; outline: as §1
SF-539 = assay: Antitumor activity against human SF-539 cells assessed as growth inhibition at 10 uM relative to control; outline: as §1
SNB-19 = assay: Antitumor activity against human SNB-19 cells assessed as growth inhibition at 10 uM relative to control; outline: as §2
SNB-75 = assay: Antitumor activity against human SNB-75 cells assessed as growth inhibition at 10 uM relative to control; outline: as §2
U-251 = assay: Antitumor activity against human U-251 cells assessed as growth inhibition at 10 uM relative to control; outline: as §2
LOX IMVI = assay: Antitumor activity against human LOX IMVI cells assessed as growth inhibition at 10 uM relative to control; outline: as §1
Malme-3M = assay: Antitumor activity against human Malme-3M cells assessed as growth inhibition at 10 uM relative to control; outline: as §1
M14 = assay: Antitumor activity against human M14 cells assessed as growth inhibition at 10 uM relative to control; outline: as §1
MDA-MB-435 = assay: Antitumor activity against human MDA-MB-435 cells assessed as growth inhibition at 10 uM relative to control; outline: as §1
SK-MEL-2 = assay: Antitumor activity against human SK-MEL-2 cells assessed as growth inhibition at 10 uM relative to control; outline: as §1
SK-MEL-28 = assay: Antitumor activity against human SK-MEL-28 cells assessed as growth inhibition at 10 uM relative to control; outline: as §2
SK-MEL-5 = assay: Antitumor activity against human SK-MEL-5 cells assessed as growth inhibition at 10 uM relative to control; outline: as §2
UACC-257 = assay: Antitumor activity against human UACC-257 cells assessed as growth inhibition at 10 uM relative to control; outline: as §2
UACC-62 = assay: Antitumor activity against human UACC-62 cells assessed as growth inhibition at 10 uM relative to control; outline: as §2
OVCAR-3 = assay: Antitumor activity against human OVCAR-3 cells assessed as growth inhibition at 10 uM relative to control; outline: as §1
OVCAR-5 = assay: Antitumor activity against human OVCAR-5 cells assessed as growth inhibition at 10 uM relative to control; outline: as §1
OVCAR-8 = assay: Antitumor activity against human OVCAR-8 cells assessed as growth inhibition at 10 uM relative to control; outline: as §1
NCI/ADR-RES = assay: Antitumor activity against human NCI-ADR-RES cells assessed as growth inhibition at 10 uM relative to control; outline: as §1
SK-OV-3 = assay: Antitumor activity against human SK-OV-3 cells assessed as growth inhibition at 10 uM relative to control; outline: as §2
786-0 = assay: Antitumor activity against human 786-0 cells assessed as growth inhibition at 10 uM relative to control; outline: as §1
A498 = assay: Antitumor activity against human A498 cells assessed as growth inhibition at 10 uM relative to control; outline: as §1
ACHN = assay: Antitumor activity against human ACHN cells assessed as growth inhibition at 10 uM relative to control; outline: as §1
CAKI-1 = assay: Antitumor activity against human CAKI-1 cells assessed as growth inhibition at 10 uM relative to control; outline: as §1
RXF 393 = assay: Antitumor activity against human RXF 393 cells assessed as growth inhibition at 10 uM relative to control; outline: as §1
SN12C = assay: Antitumor activity against human SN12C cells assessed as growth inhibition at 10 uM relative to control; outline: as §2
TK-10 = assay: Antitumor activity against human TK-10 cells assessed as growth inhibition at 10 uM relative to control; outline: as §2
PC-3 = assay: Antitumor activity against human PC-3 cells assessed as growth inhibition at 10 uM relative to control; outline: as §1
DU-145 = assay: Antitumor activity against human DU-145 cells assessed as growth inhibition at 10 uM relative to control; outline: as §1
MCF7 = assay: Antitumor activity against human MCF7 cells assessed as growth inhibition at 10 uM relative to control; outline: as §1
BT-549 = assay: Antitumor activity against human BT-549 cells assessed as growth inhibition at 10 uM relative to control; outline: as §1
T47D = assay: Antitumor activity against human T47D cells assessed as growth inhibition at 10 uM relative to control; outline: as §2

Molecule `CC1=NN(c2nc(-c3ccc(Cl)cc3)c(C#N)c(N3CCOCC3)n2)C(=O)C1` has an inhibition of growth at 10 µM (CCRF-CEM) of 14.1%, an inhibition of growth at 10 µM (K562) of under 1% and an inhibition of growth at 10 µM (MOLT-4) of under 1%. For the same molecule, the inhibition of growth at 10 µM (RPMI-8226) was 42.9%, the inhibition of growth at 10 µM (EKVX) was 11.2% and the inhibition of growth at 10 µM (NCI-H226) was 10.2%. The inhibition of growth at 10 µM (NCI-H23) was 19.3%, the inhibition of growth at 10 µM (NCI-H322M) was under 1% and the inhibition of growth at 10 µM (NCI-H522) was 21.1%. For the same molecule, the inhibition of growth at 10 µM (COLO 205) was under 1%, the inhibition of growth at 10 µM (HCT-116) was under 1% and the inhibition of growth at 10 µM (HCT-15) was 10.3%. The inhibition of growth at 10 µM (HT-29) was under 1%, the inhibition of growth at 10 µM (KM12) was under 1% and the inhibition of growth at 10 µM (SW-620) was 14.8%. It also gave an inhibition of growth at 10 µM (SF-268) of under 1%, an inhibition of growth at 10 µM (SF-539) of under 1% and an inhibition of growth at 10 µM (SNB-19) of under 1%. It also gave an inhibition of growth at 10 µM (SNB-75) of 43.5%, an inhibition of growth at 10 µM (U-251) of under 1% and an inhibition of growth at 10 µM (LOX IMVI) of 24.5%. It also gave an inhibition of growth at 10 µM (Malme-3M) of under 1%, an inhibition of growth at 10 µM (M14) of 10% and an inhibition of growth at 10 µM (MDA-MB-435) of 12.2%. The inhibition of growth at 10 µM (SK-MEL-2) was 12.9%, the inhibition of growth at 10 µM (SK-MEL-28) was 12.9% and the inhibition of growth at 10 µM (SK-MEL-5) was under 1%. It also gave an inhibition of growth at 10 µM (UACC-257) of under 1%, an inhibition of growth at 10 µM (UACC-62) of 21% and an inhibition of growth at 10 µM (OVCAR-3) of 49.8%. It also gave an inhibition of growth at 10 µM (OVCAR-5) of 15.2%, an inhibition of growth at 10 µM (OVCAR-8) of under 1% and an inhibition of growth at 10 µM (NCI/ADR-RES) of under 1%. For the same molecule, the inhibition of growth at 10 µM (SK-OV-3) was 13.4%, the inhibition of growth at 10 µM (786-0) was 13.4% and the inhibition of growth at 10 µM (A498) was 42%. It also gave an inhibition of growth at 10 µM (ACHN) of 26.4%, an inhibition of growth at 10 µM (CAKI-1) of 29.9% and an inhibition of growth at 10 µM (RXF 393) of 56.6%. It also gave an inhibition of growth at 10 µM (SN12C) of 112%, an inhibition of growth at 10 µM (TK-10) of under 1% and an inhibition of growth at 10 µM (PC-3) of under 1%. It also gave an inhibition of growth at 10 µM (DU-145) of under 1%, an inhibition of growth at 10 µM (MCF7) of 1% and an inhibition of growth at 10 µM (BT-549) of 33.9%. It also gave an inhibition of growth at 10 µM (T47D) of under 1%.
